Among the data in PubChem BioAssay AID504383 (The Scripps Research Institute Molecular Screening Center, 2011) are activation values, retold here.

In all, about 2,500 compounds went through this assay and about 1,200 (48%) were called active.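 The calls were made as follows: active = mean activation above the low control average plus 3 SD, as set in the primary screen (cut at about 12% in these data); inactive = the rest.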 So high a share suggests a set chosen from earlier hits. The list shows a part of the results.

The target of the test is Troponin I, cardiac muscle (Homo sapiens) + Troponin T, cardiac muscle (Homo sapiens) + Troponin C, slow skeletal and cardiac muscles (Homo sapiens) (UniProt P19429+P45379+P63316). Nature of the test: cardiac RTF calcium sensitivity activators, confirmation, biochemical, IANBD-TnC fluorescence, triplicate (AID 504383).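 Also: 0% = DMSO at 0.472 mM calcium and 100% = DMSO at 2.9 mM calcium.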 Conditions: IANBD-labeled cardiac RTF, Ca2+ sensitivity fluorescence; at 7.2 µM; active compounds read high; scaled from EC20 to saturating calcium; tested at EC20 calcium, 0.472 mM. The method, boiled down:
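Material: labelled regulated thin filaments; Reagent: 0.472 mM calcium; Incubation: 15 min compound incubation with filaments at 25 °C; Detection: filament fluorescence intensity; Evaluation: fluorescence increase normalised to calcium controls; Benchmarks: low control EC20 calcium, high control EC100 calcium.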
For `CCCCN1C(=O)/C(=C/C=C2/CC(C)(C)CN2C)SC1=S`, the activation is 2.58% (inactive).
Next, `COC(=O)c1ccc(S(=O)(=O)N2CCC(O)CC2)n1C`: 30.3% (active).
For `COc1ccc(C(=O)Nc2cc(C(C)=O)c(/C=C/N(C)C)oc2=O)cc1`, the activation is 30.3% (active).
Next, `O=C(NCc1ccco1)c1cc(-c2cccc(Cl)c2)on1`: 4.34% (inactive); `Cc1ccc(NC(=O)/C(C#N)=C/c2ccc(C)s2)c(C)c1`: -3.42% (inactive).
For the compound `CC(C)(ONC(=O)Nc1ccccc1Cl)C(=O)O`, the activation is 833% (active).
Consider `O=C(Oc1ccc2ccc(=O)oc2c1)c1cccs1`, for which the activation was 1.63% (inactive).
In the case of `CCN(CC)c1ccc2cc(C=O)c(=O)oc2c1`, the activation is 17% (active).
On to `COc1ccc2c(n1)Sc1nc3ccccc3nc1N2`, for which the activation was 6.52% (inactive).
For the compound `CCOC(=O)c1cnc2c(C)c(Cl)ccc2c1N1CCOCC1`, the activation was 80.7% (active).
With `CSc1nc(C)nc(N/C=C(\C#N)S(=O)(=O)c2ccccc2Cl)n1`, the activation was 6.97% (inactive).
With `COc1ccc(OC)c(C2=C/C(=C/c3ccccn3)C(=O)O2)c1`, the activation is 6.12% (inactive).
Regarding `Cc1ccc(Cl)c2c(N=Nc3ccccc3)c(O)[nH]c12`, the activation was 14.7% (active).
Take `CC(C)(C)OC(=O)N1CCC(Cc2cc(-c3cccnc3)no2)(C(=O)O)CC1`: the activation is 15.8% (active).
With `O=C(Nc1ccc(Br)cc1)C(c1ccccc1)c1ccccc1`, the activation is 3.94% (inactive).
In the case of `Cc1ccc(NC(=O)c2cc(S(=O)(=O)N3CCCCC3)ccc2N2CCOCC2)cc1S(=O)(=O)N(C)C` it was 7.6% (inactive); in that of `Cc1ccc(S(=O)(=O)c2c(N)n(Cc3ccco3)c3nc4ccccc4nc23)cc1`, 8.53% (inactive); in that of `O=C(NCc1nnc(SCC(=O)N2CCCCCC2)o1)c1ccco1`, 28.5% (active).
For the compound `CCOC(=O)c1[nH]c2ccc(OCC)cc2c1CCCN1C(=O)c2ccccc2C1=O`, the activation is 156% (active).
As for `CCOP(=O)(OCC)/C(=N/OC(=O)c1ccc(OC)cc1)C(N)=O`, the activation was 11.7% (active).
On to `Cc1ccc(NC(=O)Nc2ccc(F)cc2)cc1Cl`, for which the activation was 20.6% (active).
For `Cc1cc(S(=O)(=O)N2CCCC(C(=O)Nc3ccc(C(=O)O)cc3)C2)ccc1Cl` (stereo not drawn), the activation was 41.5% (active).
For `CN1C(=O)NC(c2ccccc2[N+](=O)[O-])C2=C1CCCC2=O` (stereo not drawn), the activation is 14.6% (active).
Take `Cc1cc(/C=C2\SC(=S)N(Cc3ccco3)C2=O)c(C)n1-c1ccccc1`: the activation is 17.4% (active).
In the case of `CC1=CC(=C(C#N)C#N)C=C(C)N1Cc1ccc(Cl)cc1`, the activation is 52.2% (active).
On to `COc1ccc(-c2cc(C(F)(F)F)c3c(N)c(C(=O)NCCSC)sc3n2)cc1`, for which the activation is 5.88% (inactive).
`COc1ccc(NC(=O)Cc2ccccc2)cn1`: the activation is 9.43% (inactive).
In the case of `CN(/N=C/c1ccc(N(C)C)cc1)C1=NS(=O)(=O)c2ccccc21`, the activation was 32.9% (active).
Consider `CCOC(=O)/C(=C\C=C1/Sc2ccccc2N1CC)C(C)=O`, for which the activation is 20% (active).
As to `COc1ccccc1C(=O)NNC(=O)CCCN1C(=O)/C(=C/c2cccs2)SC1=S`, the activation is 1.62% (inactive).
In the case of `CN1c2ccc(C=O)c3c(C=O)ccc(c23)N(C)C1(C)C` it was 1.58% (inactive).
On to `Cc1cc(C)cc(C(=O)NC(CC(N)=O)c2ccc(N3CCCCCC3)c([N+](=O)[O-])c2)c1` (stereo not drawn), for which the activation is 3.03% (inactive).
As to `C#Cc1ccc([C@@H]2C=C(C(=O)OCC=C)O[C@H](OCCCCO)C2)cc1`, the activation was 9.72% (inactive).
For the compound `Cc1ccc(CNc2cccnc2)cc1`, the activation was 1.46% (inactive).
Consider `Cc1ccc(/C=C/c2ccc(N(C)C)cc2)[n+](C)c1`, for which the activation is 9.58% (inactive).
With `COCCOC(=O)/C(=C/c1ccc(OC(=O)c2ccccc2)cc1)C(C)=O`, the activation was 8.35% (inactive).
`S=C(Nc1ccc(Cl)cc1)N(CCCN1CCOCC1)Cc1ccco1`: the activation is 11.2% (inactive).
Take `Cc1c2ccccc2nc2c(F)c(N(C)C)c(F)c(F)c12`: the activation was 19.2% (active).
As to `CCN(CC)C(=O)c1ccc(/C=C/c2c[nH]c3ccccc23)[n+](C)c1`, the activation was 11.1% (inactive).
In the case of `COc1ccc2nc3ccccc3[n+]([O-])c2c1` it was 13.1% (active); in that of `O=C(Nc1cc2c(cc1Br)OCCCO2)c1cccnc1`, 2.74% (inactive).
With `Nc1nc(NCCCN2CCOCC2)nc(Nc2cccc(Cl)c2)c1[N+](=O)[O-]`, the activation was 5.57% (inactive).
Take `O=C(c1ccccc1)N1CCN(CC#CC2(O)CCCCC2)CC1`: the activation is 8.87% (inactive).
As for `O=C(NCc1cccc(C(F)(F)F)c1)c1cccc(S(=O)(=O)NCc2ccccc2)c1`, the activation is 7.34% (inactive).
Next, `Cc1ccc(-c2csc(NC(=O)CSc3nc4ccccc4o3)n2)cc1`: 2.75% (inactive); `Cc1ccc(/C=C2\CCC3=C2OC(N)=C(C#N)C3c2ccc(C)cc2)cc1` (stereo not drawn): 11% (inactive).
`O=C/C(=C\Nc1ccc(S(=O)(=O)CCO)cc1)c1nc2cc(Cl)ccc2o1`: the activation is 65% (active).
Consider `CCOC(=O)CCc1c(C)nc(-n2[nH]c(C)c(CCO)c2=O)[nH]c1=O`, for which the activation was 6.36% (inactive).
For `Cc1cc(S(=O)(=O)Cc2noc(-c3c(C)noc3C)n2)c(C)cc1Cl`, the activation was 5.06% (inactive).
`O=C(O)c1ccc(-n2c(/C=C/c3cccc([N+](=O)[O-])c3)nc3ccccc3c2=O)cc1`: the activation is 15.1% (active).
In the case of `CC(C)OC(=O)c1c2c(n3ccccc13)C(=O)c1ccccc1C2=O`, the activation was 9.36% (inactive).
Regarding `COc1cc2c3nnc(-c4ccc(F)cc4)c-3cn(Cc3ccc(C)cc3)c2cc1OC`, the activation was 3.15% (inactive).
With `CCn1c(NC(=O)Nc2cccc(C)c2C)cc2sccc21`, the activation is 12.6% (active).
In the case of `COCCN=c1scc(-c2cc(OC)c(OC)c(OC)c2)n1/N=C/c1c(C)[nH]c2ccccc12`, the activation was 72.2% (active).
Next, `Brc1ccc(-c2cn3nc4c(nc3n2)CCCC4)cc1`: 22.8% (active); `O=C(O)c1cc(Cl)ccc1-c1ccc(/C=C/c2cc(C(F)(F)F)[nH]c(=O)n2)o1`: 56.3% (active); `CCn1c(CNc2ccc(C(=O)O)cc2)nc2ccccc21`: -2.9% (inactive).
As for `CN(C)/C=C1\C=C2C(=O)c3ccccc3N2C1=O`, the activation was 87.3% (active).
In the case of `CCOc1cccc2c1OC(c1cc(OC)c(OC)c(OC)c1)N1N=C(c3ccc(C)o3)CC21` (stereo not drawn) it was 11.7% (active); in that of `CCCN1C(=O)S/C(=C\c2ccc(N3CCOCC3)o2)C1=O`, 1.26% (inactive).
Next, `Cc1[nH]c2ccccc2c1/C=C/c1cc[n+](C)cc1`: 11.9% (active).
In the case of `Cc1cccc(NC(=O)CSc2nnc(CSc3nc(C)cc(C)n3)n2Cc2ccco2)c1` it was 8.24% (inactive).
`Cc1ccc(Cn2nc(C)c(NC(=O)C3(C)CC3(Br)Br)c2C)cc1` (stereo not drawn): the activation was 17.1% (active).
Regarding `S=C(Nc1ccc(N2CCOCC2)cc1)Nc1ccc2nc(-c3ccco3)c(-c3ccco3)nc2c1`, the activation is 43.1% (active).
On to `CCOC(=O)c1cc2c(=O)n3ccccc3nc2n(CCOC)c1=NC(=O)c1c(-c2c(F)cccc2Cl)noc1C`, for which the activation was 8.32% (inactive).
Regarding `O=C(N/N=C/c1ccccc1OC(=O)c1ccc2c(c1)OCO2)c1cccc(F)c1`, the activation is 52.1% (active).
As for `C[C@H]1COc2c(N3CCN(C)CC3)c(F)cc3c(=O)c(C(=O)O)cn1c23`, the activation was 6.23% (inactive).
On to `C[C@H](CO)N1C[C@H](C)[C@@H](CN(C)Cc2ccc(Oc3ccccc3)cc2)Oc2c(NC(=O)C3CC3)cccc2C1=O`, for which the activation was 47.7% (active).
On to `O=c1[nH]ncc2c3ccccc3n(Cc3cccc(Cl)c3)c12`, for which the activation was -2.41% (inactive).
In the case of `CCN(CC)c1ccc(/C=C/c2cc(-c3ccccc3)c3ccccc3n2)cc1` it was 19.4% (active); in that of `COc1ccc(/C=C2\Oc3cc(OCC(N)=O)ccc3C2=O)cc1OC`, 6.98% (inactive).
Take `O=C(CCSc1nnc(-c2ccco2)o1)Nc1ccccc1`: the activation is 69% (active).
`CCOC(=O)c1ccc(N=c2sc(C(=O)OC)cc(=O)n2CCCN2CCOCC2)cc1`: the activation was 4.75% (inactive).
For the compound `CCN1CCc2c(sc(NC(=O)c3ccc(S(=O)(=O)N(C)c4ccccc4)cc3)c2C(=O)NC)C1`, the activation is 10.6% (inactive).
For the compound `O=C1/C(=C\c2c(NCCOCCO)nc3ccccn3c2=O)SC(=S)N1Cc1ccco1`, the activation is 92.6% (active).
Consider `O=c1[nH]c2ccccc2nc1/C=C(\O)c1cccs1`, for which the activation is 11.4% (inactive).
`CCCCCC(C)NC(=S)NC(=O)c1cc(S(=O)(=O)N2CCOCC2)ccc1C` (stereo not drawn): the activation was 6.76% (inactive).
For `CCOC(=O)c1cnc2ccccc2c1Nc1ccc(C(=O)O)cc1`, the activation is 161% (active).
With `O=c1oc2ccccc2cc1-c1ccc(O)cc1O`, the activation was 94.9% (active).
Take `CC(C)(C)c1ccc(C(=O)N/C(=C\c2cccs2)C(=O)NCc2ccco2)cc1`: the activation was 9.9% (inactive).
Turning to `COc1ccc(C2C(C(=O)c3ccccc3)N3c4ccccc4C=CC3C2[N+](=O)[O-])cc1` (stereo not drawn), the activation is 47.8% (active).
Next, `N=C1/C(=C\c2coc3ccc(O)cc3c2=O)C(=O)N=C2SC=CN12`: 5.99% (inactive); `COc1ccc2cc(C(=O)N/N=C/c3sc4ccccc4c3O)ccc2c1`: 277% (active); `COc1cc(/C=C(\C#N)c2nc3ccccc3[nH]2)cc(OC)c1O`: 37.9% (active).
`CC[n+]1ccc(/C=C/c2c[nH]c3ccccc23)cc1`: the activation is 167% (active).
For `Cc1nnc(N2CCOCC2)c2nn(-c3cccc(Cl)c3)c(C)c12`, the activation is 4.95% (inactive).
In the case of `CCOc1ccc(NC(=S)c2ccncc2)cc1` it was 6.9% (inactive); in that of `CCN1/C(=C/c2ccc3cc(C)cc(C)c3[n+]2CC)Sc2cc(C)ccc21`, 14.7% (active); in that of `CC1CCCCC1NS(=O)(=O)CCNC(=O)c1ccccc1` (stereo not drawn), 1.54% (inactive).
In the case of `COC(=O)c1ccc(CS(=O)(=O)c2ccc(F)cc2)o1` it was 1.48% (inactive); in that of `CC(C)(C)C1(O)CC(C(F)(F)F)=NN1C(=O)CCCc1ccccc1` (stereo not drawn), 3.64% (inactive); in that of `O=C1/C(=C/c2ccc(Br)cc2)Oc2cc(O)ccc21`, 58.7% (active).
Next, `COc1ccc(CNC(=O)C(C#N)c2nc3ccccc3nc2N2CCCC2)cc1` (stereo not drawn): 2.74% (inactive); `COc1ccc(S(=O)(=O)N(CC(C)C)C2CCS(=O)(=O)C2)cc1OC` (stereo not drawn): 17.1% (active).
With `COc1ccc(OC)c(NC(=S)Nc2ccccc2)c1`, the activation is 5.57% (inactive).
Consider `CC1(C)CC(=O)C2=C(C1)OC(N)=C(C#N)[C@@H]2c1ccccc1[N+](=O)[O-]`, for which the activation was 22% (active).
Regarding `COCCN(CCOC)Cc1c(O)ccc2c1O/C(=C\c1ccco1)C2=O`, the activation is 9.93% (inactive).
In the case of `CCN1CC=C2C(C1)C(c1ccc(Cl)s1)C(C#N)=C(N)C2(C#N)C#N` (stereo not drawn) it was 19.5% (active).
